Experiment [1] concerns DNA. Briefly: Binding affinity to AATTGCAATT-AATTGCAATT DNA fragment (unknown origin) by DNaseI footprinting analysis. It is filed as nucleic-acid assay. The conditions noted are these: Homo sapiens.
The subject of experiment [2] is Nucleic Acid. Kind of experiment: Binding affinity to hairpin oligomer duplex A4GT4 DNA (unknown origin) at 4:1 drug/DNA ratio by ESI mass spectrometry. Type of experiment: nucleic-acid assay. The note with it: Homo sapiens. The gist of the method:
(§1)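 Competition ESI-MS run on a mixture of DNA sequences with a pure GC sequence as non-binding internal standard. Ligand was titrated at 1:1, 2:1 and 4:1 mole ratios to each single sequence (e.g. 10 μM ligand to 5 μM DNA). Relative peak intensities of free DNA and ligand-DNA complexes were compared.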

The test system of experiment [3] is Nucleic Acid. Kind of experiment: Binding affinity to hairpin oligomer duplex A4GT4 DNA (unknown origin) assessed as change in melting temperature at 2:1 drug/DNA ratio by spectrophotometry. Type of experiment: nucleic-acid assay.
Experiment [4] deals with Nucleic Acid. Kind of experiment: Binding affinity to hairpin oligomer duplex A4GCT4 DNA (unknown origin) assessed as change in melting temperature at 2:1 drug/DNA ratio by spectrophotometry. Type of experiment: nucleic-acid assay.
For experiment [5], the system named is Nucleic Acid. Kind of experiment: Binding affinity to hairpin oligomer duplex A4GCT4 DNA (unknown origin) by ESI mass spectrometry. It is filed as nucleic-acid assay. The conditions noted are these: Homo sapiens.
For experiment [6], the system named is Nucleic Acid. Briefly: Binding affinity to hairpin oligomer duplex A4T4 DNA (unknown origin) at 4:1 drug/DNA ratio by ESI mass spectrometry. Type of experiment: nucleic-acid assay. The conditions noted are these: Homo sapiens. The gist of the method:
as §1

Experiment [7] relates to DNA. Briefly: Binding affinity to A4CT4-A4GT4 DNA fragment (unknown origin) by DNaseI footprinting analysis. The note with it: Homo sapiens. It is filed as nucleic-acid assay.
Experiment [8] has as its system DNA. Briefly: Binding affinity to AATTCAATT-AATTGAATT DNA fragment (unknown origin) by DNaseI footprinting analysis. It is filed as nucleic-acid assay. The conditions noted are these: Homo sapiens.
For experiment [9], the system named is Nucleic Acid. Kind of experiment: Binding affinity to hairpin oligomer duplex A4T4 DNA (unknown origin) assessed as change in melting temperature at 2:1 drug/DNA ratio by spectrophotometry. Type of experiment: nucleic-acid assay.
Experiment [10] addresses Nucleic Acid. Kind of experiment: Binding affinity to biotinylated-hairpin oligomer duplex A4IT4 DNA (unknown origin) by surface plasmon resonance method. It is filed as nucleic-acid assay, Homo sapiens. The gist of the method: (§2)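 SPR sensorgrams recorded for ligand injected over immobilized hairpin DNA at a concentration series: 2, 3, 5, 7, 10 and 15 nM for A4GT4, higher concentrations for A4IT4 and A4T4.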

Experiment [11] relates to Nucleic Acid. Briefly: Binding affinity to hairpin oligomer duplex A4GT4 DNA (unknown origin) by circular dichroism method. Type of experiment: nucleic-acid assay. The conditions noted are these: Homo sapiens. The gist of the method:
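Ligand titrated incrementally into the DNA, with CD spectra followed in the DNA region (230 to 290 nm).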

Experiment [12] has as its system Nucleic Acid. Briefly: Binding affinity to biotinylated-hairpin oligomer duplex A4T4 DNA (unknown origin) by surface plasmon resonance method. The note with it: Homo sapiens. Type of experiment: nucleic-acid assay. The essentials:
as §2

Experiment [13] has as its target Nucleic Acid. Kind of experiment: Binding affinity to biotinylated-hairpin oligomer duplex A4GT4 DNA (unknown origin) by surface plasmon resonance method in presence of 0.1 M Na+ ion. It is filed as nucleic-acid assay, Homo sapiens. The essentials: as §2
Experiment [14] concerns Nucleic Acid. Briefly: Binding affinity to biotinylated-hairpin oligomer duplex A4GCT4 DNA (unknown origin) by surface plasmon resonance method. The conditions noted are these: Homo sapiens. It is filed as nucleic-acid assay.

The source made the active and inactive calls. The rule behind the calls is not given here.

As to `N=C(N)c1ccc2nc(-c3ccc(OCc4cccc(COc5ccc(-c6nc7ccc(C(=N)N)cc7[nH]6)cc5)c4)cc3)[nH]c2c1`, the outcome in the experiment with DNA [1], in the experiment on Nucleic Acid [2], in the experiment on Nucleic Acid [6], in the experiment with DNA [7] and in the experiment on DNA [8] was Active. In addition, the ΔTm in the experiment with Nucleic Acid [3] was 17 °C; in the experiment on Nucleic Acid [4], under 1 °C; in the experiment on Nucleic Acid [9], 21 °C. Besides, the outcome in the experiment with Nucleic Acid [5] was inactive.
On to `CN1CCN(c2ccc3nc(-c4ccc(OCc5cccc(COc6ccc(-c7nc8ccc(N9CCN(C)CC9)cc8[nH]7)cc6)n5)cc4)[nH]c3c2)CC1`, for which the ΔTm in the experiment on Nucleic Acid [3] worked out at 19 °C; in the experiment on Nucleic Acid [4] it was 6 °C; in the experiment with Nucleic Acid [9] it was 14 °C.
As to `N=C(N)c1ccc2nc(-c3ccc(-c4cccc(-c5ccc(-c6nc7ccc(C(=N)N)cc7[nH]6)cc5)n4)cc3)[nH]c2c1`, the result in the experiment with Nucleic Acid [2] and with Nucleic Acid [6] was Active. For the same compound, the ΔTm came to 19 °C with Nucleic Acid [3], 5 °C in the experiment with Nucleic Acid [4] and 24 °C in the experiment with Nucleic Acid [9]. In the experiment with Nucleic Acid [5], the result was inactive.
As to `N=C(N)c1ccc2nc(-c3ccc(OCc4cccc(COc5ccc(-c6nc7ccc(C(=N)N)cc7[nH]6)cc5)n4)cc3)[nH]c2c1`, the outcome in the experiment on DNA [1], in the experiment with Nucleic Acid [5] and with Nucleic Acid [14] was inactive. Also, the outcome with Nucleic Acid [2], in the experiment on Nucleic Acid [11], with Nucleic Acid [12], with DNA [7] and with DNA [8] was Active. Also, the Kd on Nucleic Acid [10] is 1200 pM; at Nucleic Acid [13] it was 15 pM. Further, the ΔTm in the experiment with Nucleic Acid [3] worked out at 22 °C; with Nucleic Acid [4], 8 °C; in the experiment with Nucleic Acid [9], 15 °C.
